Sampled rows, rich in hits. Any-hit rate of the full collection: about 1.8%.
NPY2 pot ag: potentiators or agonists of human neuropeptide Y receptor Y2. cells expressing NPY-Y2, potentiator/agonist read-out. activation, % at 3.6 µM. 0.45% of 220,000 active; in the data active = activation above about 27%;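 note: cells stimulated with NPY near EC25 plus isoproterenol at EC100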
Target sequence (P49146 whole entry, looked up): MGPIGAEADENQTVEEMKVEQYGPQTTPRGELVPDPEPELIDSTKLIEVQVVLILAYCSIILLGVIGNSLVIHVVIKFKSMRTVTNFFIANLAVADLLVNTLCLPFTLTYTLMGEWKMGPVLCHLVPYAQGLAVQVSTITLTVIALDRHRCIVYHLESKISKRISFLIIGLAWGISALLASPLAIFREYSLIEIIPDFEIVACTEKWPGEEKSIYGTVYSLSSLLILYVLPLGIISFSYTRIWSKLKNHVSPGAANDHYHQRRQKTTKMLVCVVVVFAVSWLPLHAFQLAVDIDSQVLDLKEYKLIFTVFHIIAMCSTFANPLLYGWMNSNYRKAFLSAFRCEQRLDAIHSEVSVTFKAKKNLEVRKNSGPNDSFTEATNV
NPY Y1 blocker: blocks the human neuropeptide Y Y1 receptor; HEK293-CNG Y1 cells, membrane potential fluorescence; NPY at EC95, then isoproterenol; inhibition, % at 3.6 µM; AID 1040; P25929; 1% of 200,000 active;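 active = inhibition above the campaign mean inhibition of all tested compounds plus 3 SD, cut at about 20% in these data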
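Material: HEK293 cells co-expressing NPY Y1 receptor and cyclic-nucleotide gated channel. Timing: compound incubation 1 h at room temperature, readout 45 min post-stimulation. Signal: fluorescence, membrane potential probe.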
NPY-Y1 PAM-ag: human NPY-Y1 potentiation or agonism, primary screen; P25929; NPY-Y1 expressing cells, potentiator/agonist activation; activation, % at 3.6 µM; 0.37% of 220,000 active; AID 1304; in the data active = activation above about 33%, passing the limit was not always enough;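 note: cells stimulated with NPY at EC10 then isoproterenol at EC100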
NPY-Y2 antag: antagonists of human neuropeptide Y receptor Y2 | NPY-Y2 expressing cells, antagonist mode | inhibition, % at 2.7 µM | 0.99% of 140,000 active | AID 793; in the data active = inhibition above about 17%
A number is an active result.

What do the screens show for `CCNC(=S)Nc1ccc(S(=O)(=O)Nc2cc(C)nc(C)n2)cc1`?
NPY2 pot ag: inactive; NPY Y1 blocker: inactive; NPY-Y1 PAM-ag: inactive

How did Cc1ccc(-n2c(-c3ccc(Br)cc3)c[n+]3c2CCc2ccc4cccnc4c2-3)cc1 do in these assays?
NPY2 pot ag: inactive; NPY Y1 blocker: 54.2; NPY-Y1 PAM-ag: inactive; NPY-Y2 antag: 69.6

Results for CCCCn1c(NCc2ccc3c(c2)OCO3)nc2ccccc21 ?
NPY2 pot ag: inactive; NPY Y1 blocker: 20.1; NPY-Y1 PAM-ag: inactive; NPY-Y2 antag: inactive

How did Cc1ccc(NC(=S)N/N=C/c2c(C)[nH]c3ccccc23)cc1 do in these assays?
NPY2 pot ag: 37; NPY Y1 blocker: inactive; NPY-Y1 PAM-ag: 51

How did N=c1c2c(ncn1Cc1ccco1)Oc1ccc3ccccc3c1C2c1ccccc1 (stereo not given) do in these assays?
NPY2 pot ag: inactive; NPY Y1 blocker: 39.5; NPY-Y1 PAM-ag: inactive; NPY-Y2 antag: 32.5

What do the screens show for `Cn1c(NNC(=O)c2cccc3ccccc23)cc(=O)n(C)c1=O`?
NPY2 pot ag: inactive; NPY Y1 blocker: inactive; NPY-Y1 PAM-ag: inactive

How did CC(NS(=O)(=O)c1cccc(Cl)c1)C(=O)Nc1ccc(-c2nc3ccccc3s2)cc1 (stereo not given) do in these assays?
NPY2 pot ag: inactive; NPY Y1 blocker: inactive; NPY-Y1 PAM-ag: 54.6; NPY-Y2 antag: inactive

How did Cc1ccc(Cn2c(=N)n(CC(O)c3ccco3)c3ccccc32)cc1 (stereo not given) do in these assays?
NPY2 pot ag: inactive; NPY Y1 blocker: inactive; NPY-Y1 PAM-ag: inactive; NPY-Y2 antag: 23

Results for COc1cc(/C=N/NC(=O)c2ccc([N+](=O)[O-])cc2Cl)cc(Br)c1O ?
NPY2 pot ag: inactive; NPY Y1 blocker: inactive; NPY-Y1 PAM-ag: inactive; NPY-Y2 antag: inactive

Results for CCOC(=O)COc1ccc(/C=C2\NC(=S)N(CC)C2=O)cc1 ?
NPY2 pot ag: inactive; NPY Y1 blocker: inactive; NPY-Y1 PAM-ag: inactive; NPY-Y2 antag: inactive

How did O=C(CSc1nnc(NC(=O)C2CC2)s1)Nc1ccc2c(c1)OCCO2 do in these assays?
NPY2 pot ag: inactive; NPY Y1 blocker: inactive; NPY-Y1 PAM-ag: inactive

What do the screens show for `Clc1ccc(-c2nc(N3CCCCC3)nc3ccccc23)cc1`?
NPY2 pot ag: inactive; NPY Y1 blocker: inactive; NPY-Y1 PAM-ag: inactive; NPY-Y2 antag: inactive

What do the screens show for `CC(=O)SC(C)CC(=O)Nc1ccccc1` (stereo not given)?
NPY2 pot ag: 33.7; NPY Y1 blocker: inactive; NPY-Y1 PAM-ag: 41.9; NPY-Y2 antag: inactive

What do the screens show for `CCN(CC)CCn1c(NCc2nc3ccccc3n2Cc2ccccc2)nc2ccccc21`?
NPY2 pot ag: inactive; NPY Y1 blocker: 21.8; NPY-Y1 PAM-ag: inactive; NPY-Y2 antag: 18.5

How did CC(C)NCC(O)COC1C2CC3CC(C2)CC1C3 (stereo not given) do in these assays?
NPY2 pot ag: 32; NPY Y1 blocker: inactive; NPY-Y1 PAM-ag: 48

What do the screens show for `COc1ccc(Cn2c(SCc3ccc(C)cc3)nc3cc(OC)c(OC)cc3c2=N)cc1Cl`?
NPY2 pot ag: inactive; NPY Y1 blocker: 34.3; NPY-Y1 PAM-ag: inactive; NPY-Y2 antag: 24.5

What do the screens show for `CCOC(=O)C(CCCCCCC(NC(C)=O)(C(=O)OCC)C(=O)OCC)(NC(C)=O)C(=O)OCC`?
NPY2 pot ag: inactive; NPY-Y1 PAM-ag: inactive

Results for CCCC(c1nnnn1Cc1ccc(F)cc1)N1CCN(C2CCCCC2)CC1 (stereo not given) ?
NPY2 pot ag: inactive; NPY Y1 blocker: 22.9; NPY-Y1 PAM-ag: inactive; NPY-Y2 antag: 31.4

Results for O=C(COc1ccc(Cl)cc1)NCCSCc1cccc(Cl)c1 ?
NPY2 pot ag: inactive; NPY Y1 blocker: inactive; NPY-Y1 PAM-ag: inactive; NPY-Y2 antag: 17.1

What do the screens show for `O=[N+]([O-])c1ccccc1Nc1c2ccccc2nc2ccccc12`?
NPY2 pot ag: 49; NPY Y1 blocker: inactive; NPY-Y1 PAM-ag: 50

How did COc1ccc(-c2cc(C(F)(F)F)nc(N3CCCCCC3)n2)cc1 do in these assays?
NPY2 pot ag: inactive; NPY Y1 blocker: inactive; NPY-Y1 PAM-ag: inactive; NPY-Y2 antag: inactive

Results for CCOC(=O)c1cc(-c2ccc(Cl)cc2)nc2c1c(C)nn2CCC#N ?
NPY2 pot ag: inactive; NPY Y1 blocker: 25; NPY-Y1 PAM-ag: inactive; NPY-Y2 antag: 33

How did CCC(C)(C(=O)NC1CCCC1)N(Cc1cccs1)C(=O)c1ccc2c(c1)OCO2 (stereo not given) do in these assays?
NPY2 pot ag: inactive; NPY Y1 blocker: 27.2; NPY-Y1 PAM-ag: inactive; NPY-Y2 antag: 18.3

How did CCCCN(C(=O)c1ccc(Cl)c([N+](=O)[O-])c1)c1c(N)n(CCC)c(=O)[nH]c1=O do in these assays?
NPY2 pot ag: inactive; NPY Y1 blocker: inactive; NPY-Y1 PAM-ag: inactive

Results for Cc1cc(Oc2ccc(C)c(Cl)c2)nc(SCC(=O)c2ccccc2)n1 ?
NPY2 pot ag: inactive; NPY Y1 blocker: 34; NPY-Y1 PAM-ag: inactive; NPY-Y2 antag: 35

What do the screens show for `O=C(NC(=S)N(CC1CCC1)CC1CCCO1)c1cccc([N+](=O)[O-])c1` (stereo not given)?
NPY2 pot ag: inactive; NPY Y1 blocker: inactive; NPY-Y1 PAM-ag: inactive

How did O=C(O)CCCNC1=NCCC1 do in these assays?
NPY2 pot ag: inactive; NPY Y1 blocker: 42; NPY-Y1 PAM-ag: inactive; NPY-Y2 antag: inactive

What do the screens show for `NC(CSCc1cccc(Br)c1)C(=O)O` (stereo not given)?
NPY2 pot ag: inactive; NPY Y1 blocker: inactive; NPY-Y1 PAM-ag: inactive

Results for Nc1nc2nccc(-c3cccnc3)n2n1 ?
NPY2 pot ag: inactive; NPY Y1 blocker: inactive; NPY-Y1 PAM-ag: inactive

Results for CCn1cc(-c2n[nH]c(=S)n2-c2ccc(C)cc2Br)c(=O)c2ccc(C)nc21 ?
NPY2 pot ag: inactive; NPY-Y1 PAM-ag: inactive

What do the screens show for `C=CCN1C(=O)SC(Cc2cccc(OC)c2O)C1=O` (stereo not given)?
NPY2 pot ag: inactive; NPY Y1 blocker: inactive; NPY-Y1 PAM-ag: inactive

Results for Cc1noc(C)c1C(=O)N1CCN(S(=O)(=O)c2cccc(Cl)c2Cl)CC1 ?
NPY2 pot ag: inactive; NPY-Y1 PAM-ag: inactive

What do the screens show for `Cc1nn(CCC#N)c(N)c1C1(O)C(=O)Nc2c(Cl)cc(Cl)cc21` (stereo not given)?
NPY2 pot ag: inactive; NPY-Y1 PAM-ag: inactive

How did Cc1ccc(NCC(O)C(O)C(O)CO)c(N=Nc2ccccc2)c1C (stereo not given) do in these assays?
NPY2 pot ag: 97.5; NPY-Y1 PAM-ag: 99.4

Results for CC1=C/C(=N\OS(=O)(=O)c2ccccc2)C(C(C)C)=CC1=O ?
NPY2 pot ag: 31.0; NPY Y1 blocker: inactive; NPY-Y1 PAM-ag: inactive; NPY-Y2 antag: inactive

How did C=CCN=c1scc(-c2ccc3c(c2)NC(=O)CO3)n1/N=C(\C)c1ccccn1 do in these assays?
NPY2 pot ag: 34; NPY Y1 blocker: inactive; NPY-Y1 PAM-ag: inactive

Results for COC(=O)[C@@]1(Cc2ccc(OC)cc2)[C@H]2c3cc(C(=O)N4CCCC4)n(Cc4ccc(OC)c(OC)c4)c3C[C@H]2CN1C(=O)c1ccccc1 ?
NPY2 pot ag: inactive; NPY Y1 blocker: inactive; NPY-Y1 PAM-ag: inactive; NPY-Y2 antag: inactive

How did Cn1nccc1C(=O)Nc1cccc(C(F)(F)F)c1 do in these assays?
NPY2 pot ag: inactive; NPY Y1 blocker: inactive; NPY-Y1 PAM-ag: inactive

How did O=C1CC(=C(c2ccccc2)c2ccccc2)C(=O)N1CCCN1CCN(c2cccc(Cl)c2)CC1 do in these assays?
NPY2 pot ag: 62.5; NPY Y1 blocker: inactive; NPY-Y1 PAM-ag: 75.4; NPY-Y2 antag: inactive

How did CCC(C)SCC(=O)Nc1ccc(S(=O)(=O)N2CCOCC2)cc1OC (stereo not given) do in these assays?
NPY2 pot ag: inactive; NPY-Y1 PAM-ag: inactive

Source: PubChem BioAssay (The Scripps Research Institute Molecular Screening Center)
